Data on three compounds can be found in ChEMBL document CHEMBL5696442, “Discovery of type II inhibitors of TGFβ-activated kinase 1 (TAK1) and mitogen-activated protein kinase kinase kinase kinase 2 (MAP4K2)” (J Med Chem, 2015).

The target in test [1] is Cyclin-dependent kinase 2 (Homo sapiens) (UniProt P24941). As to the kind of experiment: Inhibition of CDK2 Lys1 labeling site in human A-375 cells at 0.05 uM by KiNativ Profiling analysis relative to control. The format is cell-based.
Test [2] concerns the target DNA-PK/Ku70/Ku85 (Homo sapiens) (UniProt P78527+P12956+P13010). As to the kind of experiment: Inhibition of DNAPK ATP labeling site harbouring GHDEREHPFLVKGGEDLRQDQR in human A-375 cells at 5 uM by KiNativ Profiling analysis relative to control. The format is cell-based. In a few lines:
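Live A375 melanoma cells were treated with compound at 0.5 or 5 μM, then lysed. Lysates were labeled with a lysine-reactive ATP or ADP-biotin probe. The read-out was protection of each kinase probe-labeling site from labeling, relative to control.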

The target in test [3] is Dual specificity mitogen-activated protein kinase kinase 1 (Homo sapiens) (UniProt Q02750). As to the kind of experiment: Inhibition of MAP2K1 Lys2 labeling site harbouring IMHRDVKPSNILVNSR in human A-375 cells at 0.5 uM by KiNativ Profiling analysis relative to control. It counts as cell-based.
Chain of Dual specificity mitogen-activated protein kinase kinase 1 (Homo sapiens) (Q02750 whole entry): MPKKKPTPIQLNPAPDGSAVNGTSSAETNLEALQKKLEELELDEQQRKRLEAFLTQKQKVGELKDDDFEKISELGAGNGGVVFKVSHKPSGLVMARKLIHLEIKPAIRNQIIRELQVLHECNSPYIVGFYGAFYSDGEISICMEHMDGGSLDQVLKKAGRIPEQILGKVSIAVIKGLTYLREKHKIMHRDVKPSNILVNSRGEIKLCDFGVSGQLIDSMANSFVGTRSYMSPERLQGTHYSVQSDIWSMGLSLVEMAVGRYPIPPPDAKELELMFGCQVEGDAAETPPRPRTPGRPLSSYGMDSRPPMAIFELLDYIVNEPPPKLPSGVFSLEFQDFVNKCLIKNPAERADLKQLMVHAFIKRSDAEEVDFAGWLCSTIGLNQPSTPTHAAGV
Test [4] addresses Serine/threonine-protein kinase WNK3 (Homo sapiens) (UniProt Q9BYP7). In words: Inhibition of Wnk3 Lys2 labeling site in human A-375 cells at 0.5 uM by KiNativ Profiling analysis relative to control. The format is cell-based.
Test [5] concerns the target Mitogen-activated protein kinase 10 (Homo sapiens, UniProt P53779). In words: Inhibition of JNK3 (unknown origin) Lys2 labeling site by KiNativ Profiling analysis.
The target of test [6] is T1, Serine/threonine-protein kinase Chk1 (Homo sapiens) (UniProt O14757).
T1 sequence (whole entry): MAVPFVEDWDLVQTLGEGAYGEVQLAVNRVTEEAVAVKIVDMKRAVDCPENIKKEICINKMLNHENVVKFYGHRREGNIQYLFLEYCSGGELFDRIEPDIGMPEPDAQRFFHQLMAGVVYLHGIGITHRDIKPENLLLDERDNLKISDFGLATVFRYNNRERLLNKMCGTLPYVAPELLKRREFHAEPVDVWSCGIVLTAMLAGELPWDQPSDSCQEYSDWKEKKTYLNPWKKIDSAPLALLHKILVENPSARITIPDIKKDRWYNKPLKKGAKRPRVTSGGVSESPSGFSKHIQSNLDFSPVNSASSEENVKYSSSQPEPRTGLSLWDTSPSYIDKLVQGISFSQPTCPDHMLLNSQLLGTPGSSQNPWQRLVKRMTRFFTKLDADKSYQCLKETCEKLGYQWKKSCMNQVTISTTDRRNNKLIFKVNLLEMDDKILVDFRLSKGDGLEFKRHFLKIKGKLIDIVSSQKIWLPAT
As to the kind of experiment: Inhibition of CHK1 Lys2 labeling site harbouring DIKPENLLLDER in human A-375 cells at 5 uM by KiNativ Profiling analysis relative to control. It counts as cell-based. The procedure, abridged: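 Live A375 melanoma cells were treated with compound at 5 or 0.5 μM. The cells were then lysed, and the lysates were labeled with a lysine-reactive ATP or ADP-biotin acyl probe (KiNativ). Inhibition is the compound's protection of each kinase labeling-site peptide from probe labeling, relative to untreated control.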

Test [7] concerns BaF3. In words: Antiproliferative activity against parental mouse BaF3 cells harbouring Bcr/Abl assessed reduction in cell viability measured after 48 hrs by Celltiter-glo assay. It counts as functional, cell-based. The note with it: BaF3, 48 h. The procedure, abridged: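 Cells were grown with serial dilutions of compound for 48 h, and viability was read by CellTiter-Glo. IC50 was derived from the dose–response curve. Parental Ba/F3 cells were grown in the presence of interleukin 3. The BCR-ABL line is BCR-ABL-dependent Ba/F3.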

Test [8] concerns the target Mitogen-activated protein kinase kinase kinase 1 (Homo sapiens) (UniProt Q13233). In words: Inhibition of MAP3K1 Lys2 labeling site in human A-375 cells at 0.5 uM by KiNativ Profiling analysis relative to control. It counts as cell-based.
Test [9] deals with T2, Kinase suppressor of Ras 1 (Homo sapiens) (UniProt Q8IVT5).
T2 sequence (whole entry): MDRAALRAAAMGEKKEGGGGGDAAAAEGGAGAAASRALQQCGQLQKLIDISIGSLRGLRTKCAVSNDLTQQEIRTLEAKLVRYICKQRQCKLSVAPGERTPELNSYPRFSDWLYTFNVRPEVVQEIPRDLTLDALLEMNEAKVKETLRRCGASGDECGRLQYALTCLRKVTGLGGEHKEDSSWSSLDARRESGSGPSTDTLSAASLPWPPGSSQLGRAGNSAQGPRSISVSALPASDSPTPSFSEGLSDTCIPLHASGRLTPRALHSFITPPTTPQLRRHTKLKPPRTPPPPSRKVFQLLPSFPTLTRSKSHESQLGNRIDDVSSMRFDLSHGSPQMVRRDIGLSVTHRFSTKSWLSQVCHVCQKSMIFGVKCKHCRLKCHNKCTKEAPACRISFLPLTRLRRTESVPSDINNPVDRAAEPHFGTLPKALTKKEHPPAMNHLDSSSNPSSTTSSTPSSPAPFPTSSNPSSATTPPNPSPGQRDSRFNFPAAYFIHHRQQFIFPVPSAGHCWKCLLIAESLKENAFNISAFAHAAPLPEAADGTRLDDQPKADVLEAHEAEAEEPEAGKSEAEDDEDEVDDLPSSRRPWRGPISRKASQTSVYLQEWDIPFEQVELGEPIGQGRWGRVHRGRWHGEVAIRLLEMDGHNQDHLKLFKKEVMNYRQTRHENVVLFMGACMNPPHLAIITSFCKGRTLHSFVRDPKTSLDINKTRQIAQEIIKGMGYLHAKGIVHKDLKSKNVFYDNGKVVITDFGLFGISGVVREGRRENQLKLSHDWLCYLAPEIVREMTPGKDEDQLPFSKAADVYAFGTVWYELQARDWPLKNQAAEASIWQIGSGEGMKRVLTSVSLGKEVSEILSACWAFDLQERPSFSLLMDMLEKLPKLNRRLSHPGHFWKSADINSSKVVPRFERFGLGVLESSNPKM
In words: Inhibition of KSR1 ACT labeling site harbouring SKNVFYDNGK in human A-375 cells at 5 uM by KiNativ Profiling analysis relative to control. It counts as cell-based.

For test [10], the target named is Ribosomal protein S6 kinase alpha-1 (Homo sapiens) (UniProt Q15418). In words: Inhibition of RSK1 domain1 Lys1 labeling site in human A-375 cells at 0.05 uM by KiNativ Profiling analysis relative to control. The format is cell-based.
Chain of Ribosomal protein S6 kinase alpha-1 (Homo sapiens) (Q15418 whole entry, the tested form may be a part): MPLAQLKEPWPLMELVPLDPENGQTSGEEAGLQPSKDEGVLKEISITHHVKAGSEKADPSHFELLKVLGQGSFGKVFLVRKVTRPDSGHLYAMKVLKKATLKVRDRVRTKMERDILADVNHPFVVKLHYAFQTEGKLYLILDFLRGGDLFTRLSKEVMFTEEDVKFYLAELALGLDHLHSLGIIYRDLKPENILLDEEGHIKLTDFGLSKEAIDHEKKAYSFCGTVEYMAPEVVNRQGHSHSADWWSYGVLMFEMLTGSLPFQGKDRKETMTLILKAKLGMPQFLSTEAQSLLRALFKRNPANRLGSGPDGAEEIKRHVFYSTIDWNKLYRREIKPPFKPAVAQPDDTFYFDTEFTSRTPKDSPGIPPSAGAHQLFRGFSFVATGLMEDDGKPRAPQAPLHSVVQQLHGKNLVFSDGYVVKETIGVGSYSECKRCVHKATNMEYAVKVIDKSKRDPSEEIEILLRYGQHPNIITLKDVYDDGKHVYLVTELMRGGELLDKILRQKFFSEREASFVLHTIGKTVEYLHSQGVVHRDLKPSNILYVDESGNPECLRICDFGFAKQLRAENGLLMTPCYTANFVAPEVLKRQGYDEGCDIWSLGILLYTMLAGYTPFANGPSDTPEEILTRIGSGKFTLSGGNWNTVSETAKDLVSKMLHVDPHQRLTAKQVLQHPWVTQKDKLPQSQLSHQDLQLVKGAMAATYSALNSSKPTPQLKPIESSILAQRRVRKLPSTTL
Test [11] has as its target Serine/threonine-protein kinase SMG1 (Homo sapiens) (UniProt Q96Q15). In words: Inhibition of SMG1 ATP labeling site harbouring SYPYLFKGLEDLHLDER in human A-375 cells at 0.05 uM by KiNativ Profiling analysis relative to control. The format is cell-based.
For test [12], the target named is Serine/threonine-protein kinase 26 (Homo sapiens) (UniProt Q9P289). In words: Inhibition of MST4 ACT labeling site in human A-375 cells at 0.05 uM by KiNativ Profiling analysis relative to control. The format is cell-based.
The test system of test [13] is GEN2.2. In words: Inhibition of CL097 induced JNK1/2 phosphorylation level in human GEN2.2 cells at 1 uM preincubated with compound for 1 hr followed by CL097 stimulation and measured after 30 mins by Western blot analysis. It counts as functional, cell-based. The procedure, abridged: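 Gen2.2 cells were pretreated with compound at 1 μM for 1 h, then stimulated with CL097 for 30 min. Lysates were analysed by Western blot for phosphorylation of p105, p38 and JNK1/2.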

pIC50: −log10 of the molar value. Calls of active or inactive are those of the source. The calls are words filed in the database; no cut-off is given here.

Chain of Mitogen-activated protein kinase kinase kinase 1 (Homo sapiens) (Q13233 whole entry): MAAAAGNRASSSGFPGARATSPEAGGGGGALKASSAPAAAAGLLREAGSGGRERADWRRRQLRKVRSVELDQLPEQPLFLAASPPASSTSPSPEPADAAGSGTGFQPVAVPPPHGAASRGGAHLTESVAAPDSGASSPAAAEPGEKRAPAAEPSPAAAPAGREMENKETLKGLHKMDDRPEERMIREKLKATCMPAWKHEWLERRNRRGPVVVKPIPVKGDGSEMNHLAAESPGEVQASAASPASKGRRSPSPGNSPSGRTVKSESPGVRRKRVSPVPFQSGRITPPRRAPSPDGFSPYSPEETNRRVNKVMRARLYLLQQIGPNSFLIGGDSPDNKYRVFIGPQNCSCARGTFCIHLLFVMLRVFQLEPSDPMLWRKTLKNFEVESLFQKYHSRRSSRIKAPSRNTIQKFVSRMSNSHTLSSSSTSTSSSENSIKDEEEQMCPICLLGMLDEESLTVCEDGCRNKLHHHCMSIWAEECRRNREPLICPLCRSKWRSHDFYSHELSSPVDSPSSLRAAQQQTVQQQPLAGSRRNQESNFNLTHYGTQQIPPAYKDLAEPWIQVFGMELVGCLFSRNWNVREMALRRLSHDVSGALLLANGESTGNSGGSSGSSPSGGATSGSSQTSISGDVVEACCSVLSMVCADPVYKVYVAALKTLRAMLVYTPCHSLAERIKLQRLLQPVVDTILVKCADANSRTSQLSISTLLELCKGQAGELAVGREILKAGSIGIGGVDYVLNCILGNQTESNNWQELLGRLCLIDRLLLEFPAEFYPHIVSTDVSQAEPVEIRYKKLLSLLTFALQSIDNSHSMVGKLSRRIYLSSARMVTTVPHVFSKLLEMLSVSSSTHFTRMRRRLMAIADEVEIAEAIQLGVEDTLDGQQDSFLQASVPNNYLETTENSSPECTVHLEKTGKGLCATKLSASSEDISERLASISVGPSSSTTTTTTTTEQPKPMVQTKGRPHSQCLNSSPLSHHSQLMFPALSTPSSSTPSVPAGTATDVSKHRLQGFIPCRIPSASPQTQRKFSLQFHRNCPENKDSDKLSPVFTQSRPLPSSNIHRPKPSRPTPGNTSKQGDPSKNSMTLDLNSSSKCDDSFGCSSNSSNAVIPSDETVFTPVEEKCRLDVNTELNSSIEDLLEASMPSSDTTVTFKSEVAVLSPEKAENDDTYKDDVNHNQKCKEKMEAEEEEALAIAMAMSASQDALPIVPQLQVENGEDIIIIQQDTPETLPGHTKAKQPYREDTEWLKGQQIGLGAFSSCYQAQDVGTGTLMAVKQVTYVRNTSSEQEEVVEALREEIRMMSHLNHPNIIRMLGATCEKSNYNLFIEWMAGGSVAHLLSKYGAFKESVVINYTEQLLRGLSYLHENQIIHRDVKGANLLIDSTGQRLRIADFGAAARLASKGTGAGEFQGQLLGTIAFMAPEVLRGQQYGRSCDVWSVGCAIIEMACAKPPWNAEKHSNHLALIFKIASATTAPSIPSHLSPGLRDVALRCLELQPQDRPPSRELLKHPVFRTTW
Chain of Mitogen-activated protein kinase 10 (P53779 whole entry): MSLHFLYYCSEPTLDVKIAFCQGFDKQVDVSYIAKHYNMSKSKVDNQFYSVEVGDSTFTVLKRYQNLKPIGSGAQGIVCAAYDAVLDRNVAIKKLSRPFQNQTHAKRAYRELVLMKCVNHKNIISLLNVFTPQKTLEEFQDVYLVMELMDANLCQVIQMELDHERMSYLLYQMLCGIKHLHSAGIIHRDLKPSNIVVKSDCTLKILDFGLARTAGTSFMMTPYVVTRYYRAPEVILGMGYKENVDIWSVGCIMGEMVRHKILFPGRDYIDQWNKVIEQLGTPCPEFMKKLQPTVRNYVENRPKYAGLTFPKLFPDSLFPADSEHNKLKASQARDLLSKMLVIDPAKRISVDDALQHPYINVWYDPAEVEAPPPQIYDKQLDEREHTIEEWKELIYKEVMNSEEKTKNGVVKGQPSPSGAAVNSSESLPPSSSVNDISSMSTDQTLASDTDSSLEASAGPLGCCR
Chain of Serine/threonine-protein kinase WNK3 (Homo sapiens) (Q9BYP7 whole entry): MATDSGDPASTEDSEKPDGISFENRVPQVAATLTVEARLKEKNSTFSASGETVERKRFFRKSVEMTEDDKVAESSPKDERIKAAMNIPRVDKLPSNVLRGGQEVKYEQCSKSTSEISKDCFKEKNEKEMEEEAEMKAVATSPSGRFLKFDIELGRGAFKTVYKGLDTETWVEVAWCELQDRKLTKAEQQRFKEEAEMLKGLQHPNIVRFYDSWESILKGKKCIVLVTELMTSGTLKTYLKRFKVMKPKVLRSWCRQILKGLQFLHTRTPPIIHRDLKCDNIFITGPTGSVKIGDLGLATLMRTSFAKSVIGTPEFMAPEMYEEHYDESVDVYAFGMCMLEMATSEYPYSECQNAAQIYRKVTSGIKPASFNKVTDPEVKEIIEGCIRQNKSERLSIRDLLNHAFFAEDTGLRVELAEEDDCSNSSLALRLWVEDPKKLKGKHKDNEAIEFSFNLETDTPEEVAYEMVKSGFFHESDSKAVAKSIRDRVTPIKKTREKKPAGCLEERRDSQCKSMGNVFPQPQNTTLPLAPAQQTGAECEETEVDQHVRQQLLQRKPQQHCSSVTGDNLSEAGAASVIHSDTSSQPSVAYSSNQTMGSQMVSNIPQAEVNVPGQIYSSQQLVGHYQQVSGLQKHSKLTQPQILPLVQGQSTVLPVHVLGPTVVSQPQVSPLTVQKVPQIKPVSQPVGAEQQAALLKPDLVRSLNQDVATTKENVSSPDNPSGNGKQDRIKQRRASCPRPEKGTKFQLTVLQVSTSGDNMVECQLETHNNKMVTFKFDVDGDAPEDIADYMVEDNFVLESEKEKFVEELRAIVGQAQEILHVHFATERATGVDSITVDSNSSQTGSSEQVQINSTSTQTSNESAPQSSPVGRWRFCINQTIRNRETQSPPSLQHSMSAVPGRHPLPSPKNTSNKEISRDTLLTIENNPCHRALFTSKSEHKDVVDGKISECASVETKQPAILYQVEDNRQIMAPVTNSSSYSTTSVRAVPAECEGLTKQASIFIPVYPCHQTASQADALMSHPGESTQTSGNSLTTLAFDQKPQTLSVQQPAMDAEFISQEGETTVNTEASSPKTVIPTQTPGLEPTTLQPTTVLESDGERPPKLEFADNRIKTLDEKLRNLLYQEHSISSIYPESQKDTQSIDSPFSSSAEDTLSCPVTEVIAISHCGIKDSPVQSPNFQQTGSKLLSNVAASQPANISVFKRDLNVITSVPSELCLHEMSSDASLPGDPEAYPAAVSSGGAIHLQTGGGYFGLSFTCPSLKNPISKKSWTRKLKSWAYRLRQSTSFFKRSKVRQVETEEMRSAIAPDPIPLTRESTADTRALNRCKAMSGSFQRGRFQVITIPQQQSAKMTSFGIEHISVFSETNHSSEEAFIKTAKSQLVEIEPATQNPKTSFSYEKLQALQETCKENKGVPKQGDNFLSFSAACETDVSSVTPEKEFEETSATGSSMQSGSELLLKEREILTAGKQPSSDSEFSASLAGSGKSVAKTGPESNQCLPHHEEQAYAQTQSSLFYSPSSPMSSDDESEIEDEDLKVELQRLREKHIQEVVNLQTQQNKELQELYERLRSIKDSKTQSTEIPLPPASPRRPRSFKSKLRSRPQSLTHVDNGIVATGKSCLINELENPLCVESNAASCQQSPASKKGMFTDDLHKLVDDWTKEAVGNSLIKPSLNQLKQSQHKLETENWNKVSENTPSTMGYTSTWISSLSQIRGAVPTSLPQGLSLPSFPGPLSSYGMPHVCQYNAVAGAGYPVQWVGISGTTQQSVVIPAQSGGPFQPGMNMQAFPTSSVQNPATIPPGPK

Turning to `CCN1CCN(Cc2ccc(NC(=O)c3ccc(C)c(/C=C/c4cnc5[nH]ccc5c4OC)c3)cc2C(F)(F)F)CC1`, the inhibition is 13.8% in test [1]; -4.9% in test [2]; 19.2% in test [3]; 7.9% in test [4]; -4.8% in test [6]; 43.9% in [8]. For the same compound, the inhibition in test [9] was 12.2%; in [10] it was -0.5%; in [11], 31.7%; in test [12] it was 13.5%. Further, the pIC50 in test [5] was less than 5.00; in test [7], 8.00.
Regarding `CNc1cc(Oc2cc(C(=O)Nc3cc(-n4cnc(C)c4)cc(C(F)(F)F)c3)ccc2C)ncn1`, in test [13], the inhibition entry was “inactive”.
As to `CCN1CCN(Cc2ccc(NC(=O)c3ccc(C)c(Oc4ccnc5[nH]ccc45)c3)cc2C(F)(F)F)CC1`, the inhibition is 16.1% in [1]; 9.9% in [2]; 28.4% in test [3]; -3% in test [4]; 40.1% in [6]; 39.7% in test [8]. Also, the inhibition in test [9] is 32.1%; in test [10] it was -1.6%; in [11] it was 15.6%; in test [12] it was 22.4%. For the same compound, the pIC50 in test [5] was less than 5.00; in [7], 7.74. In test [13], the inhibition entry is “Active”.
